STAT3 activator – activators of IL-6 induced STAT3 signaling; U3A cells, IL-6 STAT3-luciferase reporter, luminescence; 100% = signal with IL-6 EC80 alone; activation (% of control), % at 5.6 µM; 190,000 compounds, 0.91% hits;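 active = activation above the screen-wide mean of compound activation plus 3 SD, cut at about 130% in these data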;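 also: 0% = background luminescence of wells with medium and substrate only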
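Material: STAT3-luciferase reporter U3A cells. Controls: IL-6-treated wells, 100% activation. Read-out: % activation versus median of IL-6-stimulated wells. Probe or stimulus: IL-6 stimulus at 33 ng/mL final. Timing: compound 1 h, then IL-6 6 h at 37 °C. Signal: reporter luminescence signal.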
STAT1 blocker – inhibitors of IFN-gamma induced STAT1 signaling; NIH 3T3 STAT1-luciferase reporter, luminescence; inhibition, % at 5.5 µM; 200,000 compounds, 0.35% hits; AID 920;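 active = inhibition above a set limit, the mean inhibition across all tested compounds plus 3 SD, cut at about 34% in these data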;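 also: 0% = IFN-gamma with DMSO and 100% = IFN-gamma with 300 µM nifuroxazide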
APP 5'UTR act – APP 5'UTR luciferase reporter activation; SH-SY5Y APP 5'UTR luciferase reporter, luminescence; zero percent = DMSO vehicle wells; activation, % at 2 µM; 190,000 compounds, 1% hits;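 active = activation above a set limit, based on mean plus 3 SD of controls, cut at about 140% in these data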
STAT1 activator – STAT1 signaling activation | NIH 3T3 STAT1-luciferase reporter, IFN-gamma, luminescence; 100% = IFN-gamma alone, no compound | AID 932 | activation (% of control), % at 5.5 µM | 200,000 compounds, 2.6% hits;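 active = activation above the screen-wide mean activation plus 3 SD, cut at about 130% in these data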;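 also: raw ratio to IFN-gamma control signal so 100% means no change and 0% no light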
STAT3 inh – inhibitors of IL-6 induced STAT3 signaling | U3A cells, IL-6 STAT3-luciferase reporter, luminescence; host cell line lacks STAT1 | inhibition, % at 5.5 µM | 190,000 compounds, 0.89% hits;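 active = inhibition above the mean inhibition across all screened compounds plus 3 SD, cut at about 44% in these data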;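 also: 0% = DMSO only wells and 100% = 100 µM nifuroxazide control wells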
NF-kB expr up – compounds increasing NF-kB expression in human neuronal cells | NF-kB reporter expression; hits give high values | fold change at 12.5 µM | 190,000 compounds, 1.6% hits | AID 1239; in the data active = fold change above about 3.3
STAT1 activ conf – confirmation of STAT1 signaling activators. shares compounds with STAT1 activator. NIH 3T3 STAT1-luciferase reporter, IFN-gamma potentiation, luminescence; 100% = IFN-gamma EC80 alone, no compound. activation (% of control), % at 5.7 µM. 1,200 compounds, 97% hits. AID 1262;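 active = activation above a set limit carried over from the earlier primary STAT1 screen, cut at about 140% in these data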;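 also: simple ratio to median IFN-gamma plus DMSO wells so 0% means no light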
NFkB act STAT1ct – NF-kappaB activation in STAT1 activator counter-screen; shares compounds with STAT1 activator; HEK293T NF-kB luciferase reporter, TNF-alpha stimulated, luminescence; 100% = TNF-alpha with vehicle only; activation (% of control), % at 5.7 µM; 1,200 compounds, 43% hits; AID 1306;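 active = activation above the mean of solvent-only control wells plus 3 SD, set per campaign, cut at about 130% in these data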;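 also: TNF-alpha given at a submaximal dose yielding about 80% of full reporter signal; values are well signal over median control so 100% means no change and 0% no light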
STAT3 act 2 – human STAT3 activation in STAT1 activator counter-screen; 1,200 compounds, 46% hits; AID 1316; U3A cells STAT3-luciferase reporter, IL-6, luminescence; cells lack STAT1; 100 = IL-6 alone, no compound effect; activation (% of control), % at 5.7 µM; shares compounds with STAT1 activator;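 active = activation above the solvent-only control well mean plus 3 SD, set per plate batch, cut at about 110% in these data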;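 also: 0% = no luminescence and 100% = median IL-6 plus DMSO wells; higher means more STAT3 reporter activation so hits are non-selective activators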
An asterisk follows results filed as active; . = no result shown. Compounds with a hit are over-represented: about 4.9% of the library has one in this group of screens.

SMILES | STAT3 activator | STAT1 blocker | APP 5'UTR act | STAT1 activator | STAT3 inh | NF-kB expr up | STAT1 activ conf | NFkB act STAT1ct | STAT3 act 2
Cc1cc(C(=O)Nc2ccccc2)oc1C | 91 | -60 | 98 | 155* | 15 | 3.5* | 170* | 136* | 110
O=c1/c(=C/c2ccc([N+](=O)[O-])cc2)sc2n1CCCN=2 | 96 | -62 | 21 | 157* | 9 | 1.8 | 183* | 135* | 97
CC1CC1C(=O)Nc1nc(-c2ccc(Cl)s2)cs1 (centres undefined) | 83 | 10 | 15 | 90 | 24 | 1.1 | . | . | .
COc1cc(SC)ccc1C(=O)Nc1ncc(Cl)cc1Cl | 88 | -55 | 142* | 151* | 19 | 3.8* | 174* | 125 | 94
Cc1ccc(N2CCN(C(=S)Nc3ccccc3)CC2)cc1 | 85 | 2 | 6 | 98 | 20 | 1.1 | . | . | .
CCCCCN(C(=O)CN1CCC(Cc2ccccc2)CC1)c1c(N)n(CCCC)c(=O)[nH]c1=O | 108 | 0 | -2 | 100 | -10 | 0.8 | . | . | .
COc1ccc2c(c1)Cc1sc(NC(=O)c3cccnc3)nc1-2 | 89 | 7 | 25 | 92 | 15 | 0.71 | . | . | .
Cc1ccc(CNc2ccc3c(c2)ncn3C(C)(C)C)cc1 | 110 | -76 | 165* | 167* | -2 | 2.9 | 198* | 135* | 128*
O=C(/C=C/c1cccs1)Nc1cccc(NC(=O)/C=C/c2cccs2)n1 | 105 | -23 | 45 | 121 | -1 | 0.71 | . | . | .
O=C(NC(Cc1c[nH]c2ccccc12)C(=O)O)c1ccccc1 (centres undefined) | 105 | 16 | -10 | 85 | -3 | 1.1 | . | . | .
COc1ccccc1NC(CC(=O)c1ccccc1)C(=O)OCC(=O)c1ccc(F)cc1 (centres undefined) | 80 | -69 | 89 | 161* | 24 | 1.2 | 185* | 127 | 102
Nc1nnnn1/N=C/c1ccc(O)cc1 | 102 | -6 | . | 108 | -2 | 1.2 | . | . | .
c1ccc2sc(Nc3nc4cc5c(cc4s3)OCO5)nc2c1 | 100 | -98 | 195* | 187* | 0 | 4.7* | 264* | 149* | 124*
COc1cccc(OC)c1C(=O)Nc1ccc2c(c1)OCCO2 | 104 | 0 | 21 | 100 | -2 | 0.99 | . | . | .
COc1ccc(Nc2ccc(N3C(=O)CC(C)C3=O)cc2[N+](=O)[O-])cc1OC (centres undefined) | 108 | -1 | 3 | 100 | -2 | 0.82 | . | . | .
C/C(=N\NC(=O)c1nn(C)c(C)c1Br)c1ccc(NC(=O)c2ccccc2F)cc1 | 80 | -62 | 112 | 156* | 26 | 1.3 | 123 | 118 | 89
Cc1cc(OCC(=O)Nc2ccc3c(c2)OCCO3)cc(C)c1Cl | 95 | 4 | -1 | 96 | 4 | 1 | . | . | .
CC(=O)Nc1ccc(C(=O)NCCc2ccccc2)cc1 | 108 | -9 | 28 | 111 | -12 | 1 | . | . | .
N#C/C(=C\C=C\c1ccccc1)C(=O)NCc1cccnc1 | 98 | 16 | -1 | 83 | 6 | 1.6 | . | . | .
Cc1ccc(NC(=O)/C(Cl)=C/c2ccccc2)cc1C | 79 | -86 | 139* | 177* | 23 | 9.1* | 230* | 122 | 102
CCOC(=O)N1CCN(c2nc(C(F)(F)F)nc3c(C)cc(C)cc23)CC1 | 74 | -4 | 0 | 104 | 34 | 1 | . | . | .
Cc1cnc(C(=O)Nc2ccc(C(C)C)cc2)cn1 | 85 | -63 | 78 | 159* | 22 | 4.5* | 180* | 136* | 95
CC1CCc2nc(/C(C#N)=C/c3ccncc3)sc2C1 (centres undefined) | 90 | -60 | 47 | 152* | 14 | 1.1 | 160* | 130 | 94
O=C(Nc1ccc2sccc2c1)c1ccc(Cl)s1 | 108 | -97 | 206* | 192* | -10 | 7.7* | 275* | 138* | 113*
COc1cccc(CNC(=O)C(c2ccc(Cl)cc2)C(C)C)c1 (centres undefined) | 94 | 10 | 1 | 91 | 7 | 1.1 | . | . | .
SMILES | STAT3 activator | STAT1 blocker | APP 5'UTR act | STAT1 activator | STAT3 inh | NF-kB expr up | STAT1 activ conf | NFkB act STAT1ct | STAT3 act 2
O=C(CNC(=O)c1cccs1)OCC(=O)c1ccc(Cl)cc1 | 102 | -6 | -17 | 104 | 0 | 1 | . | . | .
Nc1nc(C2CCCN2S(=O)(=O)c2ccc(Cl)cc2)cs1 (centres undefined) | 96 | -1 | 2 | 101 | 7 | 1 | . | . | .
COCCCN(C(C)=O)c1nc(-c2ccc(OC)cc2)cs1 | 109 | -61 | 8 | 156* | -4 | 2.1 | 145* | 100 | 112*
O=C1c2ccccc2C(=O)c2cc(S(=O)(=O)Nc3ccccc3)ccc21 | 101 | 1 | -2 | 99 | -2 | 0.7 | . | . | .
COc1ccc(/C=C2\SC(=O)N(CCNC(=O)C3CC4C=CC3C4)C2=O)cc1 (centres undefined) | 125 | -64 | 202* | 159* | -28 | 9.5* | 146* | 150* | 134*
O=C(Nc1ccc(N2CCCC2)cc1)c1ccc(Br)o1 | 87 | -72 | 57 | 166* | 19 | 2.9 | 217* | 134* | 103
Cc1ccc(C(=O)c2sc3nsc(C)c3c2N)cc1 | 94 | -59 | 198* | 154* | 14 | 6.3* | 239* | 145* | 114*
O=C(Nc1cccc(Cl)c1)c1cnn2cccnc12 | 123 | -59 | 87 | 157* | -24 | 3.7* | 178* | 130 | 123*
Cc1nn(-c2ccc(Cl)c(Cl)c2Cl)c(=O)c2ccccc12 | 93 | 4 | 23 | 97 | 10 | 1.1 | . | . | .
Cc1cccc(NC(=O)Nc2ccc(C#N)cc2)n1 | 78 | -122 | 16 | 208* | 26 | 1.2 | 141* | 136* | 125*
Cc1cccc(N/C=C/c2onc(C)c2[N+](=O)[O-])c1 | 115 | -57 | 16 | 155* | -18 | 1.1 | 199* | 141* | 107
Cc1cc(Cl)ccc1NC(=S)NCCN1CCOCC1 | 95 | -7 | -2 | 106 | 6 | 2.1 | . | . | .
Cc1ccc(N=Cc2nc(-c3ccc(C)cc3)oc2O)cc1 | 96 | 2 | -6 | 99 | 11 | 1.4 | . | . | .
Cc1c(C(=O)N2CCc3ccccc32)oc2ccccc12 | 107 | -62 | 156* | 155* | -5 | 8.2* | 217* | 141* | 150*
CCOC(=O)c1sc(NC(=O)c2sccc2C)cc1C | 82 | -56 | 154* | 152* | 27 | 12* | 252* | 129 | 101
CCCCc1nnc(NC(=O)COC)s1 | 100 | 0 | 3 | 100 | 0 | 1.7 | . | . | .
